Assay results: ChEMBL document CHEMBL5223168, “Using Imidazo[2,1-b][1,3,4]thiadiazol Skeleton to Design and Synthesize Novel MNK Inhibitors” (ACS Med Chem Lett, 2023)
Activity calls are given as the source filed them. No cut-off for these calls is given here.

Assays:
A549 [1] = assay: Downregulation of MMP-3 in human A549 cells at 5 uM incubated for 24 hrs by Western blot anlaysis; assay type: functional, cell-based
Method in brief: (§1)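 A549 and MDA-MB-231 cells treated 24 h with 5 μM; lysates resolved by SDS-PAGE and immunoblotted for cyclin B1, cyclin D3 and MMP-3.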

A549 [2] = assay: Antimigratory activity against human A549 cells assessed as inhibition of cell migration at 5 uM and measured upto 24 hrs by scratch wound healing assay; assay type: functional, cell-based
Method in brief: (§2)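 Scratch wound-healing: A549 or MDA-MB-231 monolayers wounded, then exposed to 5 μM compound or DMSO; wound imaged at 6 and 24 h; percentage change in wound area quantified by image analysis at each time point.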

[3] = Half life in mouse at 25 mg/kg, iv and measured upto 24 hrs; assay type: ADME, organism-based; conditions: in vivo
MDA-MB-231 [4] = assay: Antimigratory activity against human MDA-MB-231 cells assessed as inhibition of cell migration at 5 uM and measured upto 24 hrs by scratch wound healing assay; assay type: functional, cell-based; method in brief: as §2
MDA-MB-231 [5] = assay: Downregulation of MMP-3 in human MDA-MB-231 cells at 5 uM incubated for 24 hrs by Western blot anlaysis; assay type: functional, cell-based; method in brief: as §1
A549 [6] = assay: Induction of cell cycle arrest in human A549 cells assessed as accumulation of cells at S phase at 5 uM incubated for 16 hrs by propidium iodide staining based flow cytometry (Rvb=12.8%); assay type: functional
A549 [7] = assay: Induction of cell cycle arrest in human A549 cells assessed as accumulation of cells at G0/G1 phase at 5 uM incubated for 8 hrs by propidium iodide staining based flow cytometry (Rvb=91.7%); assay type: functional
mTORC1 (Homo sapiens) = mTORC1 (Homo sapiens) (UniProt P42345+Q8N122+Q9BVC4); assay: Inhibition of mTORC1 in human LNCaP C4-2B cells assessed as inhibition of phosphorylation of rpS6 at Ser240/244 at 5 uM incubated for 2 hrs by Western blot analysis; assay type: cell-based
Sequence of mTORC1 (Homo sapiens) (Q8N122 whole entry, looked up, other chains not shown): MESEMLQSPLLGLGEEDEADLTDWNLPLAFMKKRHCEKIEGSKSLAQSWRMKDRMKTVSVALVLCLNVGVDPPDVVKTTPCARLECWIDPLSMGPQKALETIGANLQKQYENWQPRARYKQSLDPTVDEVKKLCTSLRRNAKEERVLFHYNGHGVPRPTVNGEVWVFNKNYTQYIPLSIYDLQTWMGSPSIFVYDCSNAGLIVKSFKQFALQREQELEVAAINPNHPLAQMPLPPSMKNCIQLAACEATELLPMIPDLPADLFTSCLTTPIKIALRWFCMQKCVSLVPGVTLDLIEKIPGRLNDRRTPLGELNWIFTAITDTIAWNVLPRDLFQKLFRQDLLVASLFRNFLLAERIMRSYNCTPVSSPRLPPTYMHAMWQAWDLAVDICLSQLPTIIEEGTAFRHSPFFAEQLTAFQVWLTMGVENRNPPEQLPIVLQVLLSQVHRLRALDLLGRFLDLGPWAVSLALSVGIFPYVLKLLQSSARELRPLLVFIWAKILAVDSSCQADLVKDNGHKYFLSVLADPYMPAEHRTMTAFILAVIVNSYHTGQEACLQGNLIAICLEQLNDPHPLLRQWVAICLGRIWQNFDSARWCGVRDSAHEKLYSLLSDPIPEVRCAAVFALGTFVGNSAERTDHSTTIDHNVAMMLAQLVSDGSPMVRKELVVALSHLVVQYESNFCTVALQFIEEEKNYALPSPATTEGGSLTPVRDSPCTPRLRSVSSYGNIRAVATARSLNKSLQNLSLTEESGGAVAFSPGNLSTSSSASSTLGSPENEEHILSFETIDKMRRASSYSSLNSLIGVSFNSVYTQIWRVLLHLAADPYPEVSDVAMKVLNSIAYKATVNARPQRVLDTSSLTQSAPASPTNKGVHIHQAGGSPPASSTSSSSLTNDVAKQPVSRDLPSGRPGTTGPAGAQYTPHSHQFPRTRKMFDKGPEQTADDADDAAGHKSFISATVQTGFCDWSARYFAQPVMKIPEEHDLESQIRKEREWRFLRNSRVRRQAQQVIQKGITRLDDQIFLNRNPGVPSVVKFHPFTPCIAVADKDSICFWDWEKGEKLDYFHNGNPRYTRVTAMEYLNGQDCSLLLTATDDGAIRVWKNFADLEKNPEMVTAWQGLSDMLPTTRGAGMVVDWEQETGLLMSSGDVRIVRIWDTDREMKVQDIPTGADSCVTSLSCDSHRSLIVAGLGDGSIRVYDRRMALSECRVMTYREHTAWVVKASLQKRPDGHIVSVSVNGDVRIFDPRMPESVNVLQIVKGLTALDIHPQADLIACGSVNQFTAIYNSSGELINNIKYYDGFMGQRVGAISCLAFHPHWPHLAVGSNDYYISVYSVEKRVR
Sequence of mTORC1 (Homo sapiens) (Q9BVC4 whole entry, looked up, other chains not shown): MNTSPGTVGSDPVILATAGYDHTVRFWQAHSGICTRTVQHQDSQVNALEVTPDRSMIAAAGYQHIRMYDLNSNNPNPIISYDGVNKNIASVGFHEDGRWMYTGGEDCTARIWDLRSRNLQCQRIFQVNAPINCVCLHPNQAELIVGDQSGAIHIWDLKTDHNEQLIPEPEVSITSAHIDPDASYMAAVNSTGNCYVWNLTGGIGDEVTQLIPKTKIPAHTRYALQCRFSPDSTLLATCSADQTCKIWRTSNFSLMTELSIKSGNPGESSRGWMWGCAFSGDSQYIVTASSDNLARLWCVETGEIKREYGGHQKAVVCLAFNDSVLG
Method in brief: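 C4-2B prostate cancer cells treated with inhibitor; lysates probed by Western blot for p-eIF4E, p-S6K (Thr389), p-rpS6 (Ser240/244) and p-AKT (Ser473).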

[8] = biological target: Dual specificity protein kinase CLK1 (Homo sapiens) (UniProt P49759); assay: Inhibition of CLK1 (unknown origin) at 3 uM in presence of ATP by kinase assay
Sequence of Dual specificity protein kinase CLK1 (Homo sapiens) (P49759 whole entry, looked up): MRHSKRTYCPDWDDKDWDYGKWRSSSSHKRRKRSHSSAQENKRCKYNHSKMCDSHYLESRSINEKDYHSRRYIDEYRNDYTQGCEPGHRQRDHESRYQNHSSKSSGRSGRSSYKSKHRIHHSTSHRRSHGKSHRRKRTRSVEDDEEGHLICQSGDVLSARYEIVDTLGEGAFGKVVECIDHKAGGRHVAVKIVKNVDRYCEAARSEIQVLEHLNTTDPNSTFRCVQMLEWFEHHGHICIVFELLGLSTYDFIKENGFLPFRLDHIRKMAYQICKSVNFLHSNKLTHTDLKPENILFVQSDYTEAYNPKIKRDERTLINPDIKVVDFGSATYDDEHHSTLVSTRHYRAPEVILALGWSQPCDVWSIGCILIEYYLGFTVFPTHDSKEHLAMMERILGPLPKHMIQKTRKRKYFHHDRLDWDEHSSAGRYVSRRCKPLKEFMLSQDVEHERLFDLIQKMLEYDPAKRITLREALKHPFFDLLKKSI

[9] = tested on: MAP kinase-interacting kinase MNK1/2 (Homo sapiens); assay: Inhibition of MNK in human PC-3 cells assessed as inhibition of eIF4E phosphorylation at 3 uM incubated for 2 hrs by Western blot analysis
[10] = Tmax in mouse at 50 mg/kg, po and measured upto 24 hrs; assay type: ADME, organism-based; conditions: in vivo
[11] = Oral bioavailability in mouse at 50 mg/kg and 25 mg/kg, iv and measured upto 24 hrs; assay type: ADME, organism-based; conditions: in vivo
A549 [12] = assay: Antitumor activity against human A549 cells xenografted in BALB/C nude mouse assessed as T/C ratio at 150 mg/kg, po QD for 14 days; assay type: functional; conditions: time 14 day
Method in brief: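 A549 xenografts in nude mice; compound given orally once daily at 75 or 150 mg/kg for 14 days, irinotecan reference at 3 mg/kg; tumor growth tracked as T/C ratio (relative tumor proliferation rate); body weight monitored.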

[13] = Tmax in mouse at 25 mg/kg, iv and measured upto 24 hrs; assay type: ADME, organism-based; conditions: in vivo
[14] = tested on: MAP kinase-interacting kinase MNK1/2 (Homo sapiens); assay: Inhibition of MNK in human NCI-H1299 cells assessed as inhibition of eIF4E phosphorylation at 3 uM incubated for 2 hrs by Western blot analysis
[15] = tested on: MAP kinase-interacting kinase MNK1/2 (Homo sapiens); assay: Inhibition of MNK in human NCI-H446 cells assessed as inhibition of eIF4E phosphorylation at 3 uM incubated for 2 hrs by Western blot analysis
A549 [16] = assay: Induction of cell cycle arrest in human A549 cells assessed as accumulation of cells at G0/G1 phase at 5 uM incubated for 20 hrs by propidium iodide staining based flow cytometry (Rvb=70.9%); assay type: functional
[17] = biological target: Eukaryotic translation initiation factor 4E (Homo sapiens) (UniProt P06730); assay: Inhibition of eIF4E phosphorylation in human A549 cells at 5 uM and measured upto 96 hrs by Western blot analysis; assay type: cell-based
Sequence of Eukaryotic translation initiation factor 4E (Homo sapiens) (P06730 whole entry): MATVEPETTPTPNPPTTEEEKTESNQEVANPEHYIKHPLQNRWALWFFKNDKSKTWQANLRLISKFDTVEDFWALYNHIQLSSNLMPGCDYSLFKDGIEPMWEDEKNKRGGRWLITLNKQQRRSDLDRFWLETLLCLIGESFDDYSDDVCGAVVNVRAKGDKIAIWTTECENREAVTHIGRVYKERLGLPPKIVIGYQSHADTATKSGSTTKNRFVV
Method in brief: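 Cells maintained with compound at 5 μM for up to 6 days for cell counts; eIF4E phosphorylation followed by immunoblot for up to 96 h.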

MEF [18] = assay: Inhibition of MNK in MNK2 knockout mouse MEF cells assessed as inhibition of eIF4E phosphorylation at 3 uM incubated for 2 hrs by Western blot analysis; assay type: cell-based
Method in brief: (§3)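 MEFs lacking MNK1 or MNK2 (wild-type for comparison) treated 2 h at indicated concentrations; lysates immunoblotted for p-eIF4E, which reflects the remaining MNK isoform; quantified from three independent experiments, SEM.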

MEF [19] = assay: Inhibition of MNK in MNK1 knockout mouse MEF cells assessed as inhibition of eIF4E phosphorylation at 1 uM incubated for 2 hrs by Western blot analysis; assay type: cell-based; method in brief: as §3
A549 [20] = assay: Induction of cell cycle arrest in human A549 cells assessed as accumulation of cells at G2/M phase at 5 uM incubated for 8 hrs by propidium iodide staining based flow cytometry (Rvb=6.5%); assay type: functional
[21] = tested on: MAP kinase-interacting kinase MNK1/2 (Homo sapiens); assay: Inhibition of MNK in human A549 cells assessed as reduction in MCP-1 level at 1 to 10 uM incubated for 48 hrs by ELISA; conditions: dose 1-10 µM
A549 [22] = assay: Induction of cell cycle arrest in human A549 cells assessed as accumulation of cells at G2/M phase at 5 uM incubated for 16 hrs by propidium iodide staining based flow cytometry (Rvb=11.8%); assay type: functional
[23] = AUC (0-t) in mouse at 25 mg/kg, iv and measured upto 24 hrs; assay type: ADME, organism-based; set-up: time < 24 hrs, dose 25 mg/kg, route iv; conditions: in vivo
[24] = tested on: MAP kinase-interacting kinase MNK1/2 (Homo sapiens); assay: Inhibition of MNK in human LNCaP C4-2B cells assessed as inhibition of eIF4E phosphorylation at 5 uM incubated for 2 hrs by Western blot analysis
MDA-MB-231 [25] = assay: Inhibition of colony formation in human MDA-MB-231 cells at 1 to 5 uM measured after 10 days by crystal violet staining based clonogenic assay; assay type: functional, cell-based; conditions: dose 1-5 µM, time 10.0 day
Method in brief: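 Clonogenic assay over 10 days; cells treated with DMSO vehicle or compound at indicated concentrations, plates scanned and colonies quantified from three independent experiments.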

[26] = biological target: Mitogen-activated protein kinase 8 (Homo sapiens) (UniProt P45983); assay: Inhibition of JNK1 (unknown origin) at 3 uM in presence of ATP by kinase assay
Sequence of Mitogen-activated protein kinase 8 (Homo sapiens) (P45983 whole entry): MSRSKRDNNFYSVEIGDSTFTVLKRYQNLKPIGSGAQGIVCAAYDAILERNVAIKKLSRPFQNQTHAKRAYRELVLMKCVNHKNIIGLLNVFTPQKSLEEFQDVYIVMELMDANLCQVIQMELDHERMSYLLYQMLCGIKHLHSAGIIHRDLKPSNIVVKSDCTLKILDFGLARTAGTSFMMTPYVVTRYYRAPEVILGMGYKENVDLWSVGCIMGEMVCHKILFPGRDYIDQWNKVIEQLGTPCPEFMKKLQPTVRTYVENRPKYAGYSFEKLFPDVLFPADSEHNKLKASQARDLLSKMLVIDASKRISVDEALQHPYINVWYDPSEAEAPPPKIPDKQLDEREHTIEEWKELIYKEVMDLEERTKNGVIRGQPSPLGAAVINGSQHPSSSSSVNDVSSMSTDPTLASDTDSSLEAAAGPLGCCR

[27] = Apparent volume of distribution in mouse at 50 mg/kg, po and measured upto 24 hrs; assay type: ADME, organism-based; conditions: in vivo
[28] = biological target: Mitogen-activated protein kinase 9 (Homo sapiens) (UniProt P45984); assay: Inhibition of JNK2 (unknown origin) at 3 uM in presence of ATP by kinase assay
Sequence of Mitogen-activated protein kinase 9 (Homo sapiens) (P45984 whole entry, looked up): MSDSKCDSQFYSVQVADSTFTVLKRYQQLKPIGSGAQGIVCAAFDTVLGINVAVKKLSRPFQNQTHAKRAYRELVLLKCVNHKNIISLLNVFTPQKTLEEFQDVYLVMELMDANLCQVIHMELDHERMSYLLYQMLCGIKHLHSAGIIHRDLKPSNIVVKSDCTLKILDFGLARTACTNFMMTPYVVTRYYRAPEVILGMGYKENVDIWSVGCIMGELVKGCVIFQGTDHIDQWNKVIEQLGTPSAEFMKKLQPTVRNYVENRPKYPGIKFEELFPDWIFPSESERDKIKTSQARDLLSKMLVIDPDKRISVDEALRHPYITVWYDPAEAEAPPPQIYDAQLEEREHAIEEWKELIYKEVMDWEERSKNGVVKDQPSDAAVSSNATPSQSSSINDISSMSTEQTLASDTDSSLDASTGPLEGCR

With `CN1CCN(C(=O)c2ccc(-c3nn4c(-c5ccc(C#N)cc5)cnc4s3)cc2)CC1` the Activity (A549 [1]) was “Active”, the Activity (A549 [2]) was “Active” and the half-life [3] was 3.4 h. For the same compound, the Activity (MDA-MB-231 [4]) was “Active”, the Activity (MDA-MB-231 [5]) was “Active” and the Activity (A549 [6]) was 5.2%. The Activity (A549 [7]) was 88.2%, the inhibition (mTORC1 (Homo sapiens)) was “inactive” and the inhibition [8] was “Active”. The inhibition [9] was “Active”, the Tmax [10] was 1 h and the bioavailability [11] was 60.9%. For the same compound, the T/C (A549 [12]) was 0.5, the Tmax [13] was 4.8 min and the inhibition [14] was “Active”. For the same compound, the inhibition [15] was “Active”, the Activity (A549 [16]) was 91.4% and the inhibition [17] was “Active”. The inhibition (MEF [18]) was 50%, the inhibition (MEF [19]) was “Active” and the Activity (A549 [20]) was 9%. The inhibition [21] was “Active”, the Activity (A549 [22]) was 5.2% and the AUC(0-t) at 24 h [23] was 80900 ng·h/mL. The inhibition [24] was “Active”, the inhibition (MDA-MB-231 [25]) was “Dose-Dependent Effect” and the inhibition [26] was “Active”. For the same compound, the Vz [27] was 3.155 L/kg and the inhibition [28] was “Active”.
